Reference: ChEMBL document CHEMBL3994667, “Small Molecule Lysyl Oxidase-like 2 (LOXL2) Inhibitors: The Identification of an Inhibitor Selective for LOXL2 over LOX” (ACS Med Chem Lett, 2017)
pIC50: −log10 of the molar value.

Assays:
Lysyl oxidase homolog 2 [1] = target: T1, Lysyl oxidase homolog 2 (Homo sapiens, UniProt Q9Y4K0); test: Inhibition of full length recombinant human LOXL2 expressed in CHO cells spiked into human whole blood assessed as reduction in H2O2 production using DAP as substrate preincubated for 2 followed by substrate addition measured every 90 secs for 45 mins by Amplex red dye based fluorescence assay; type: cell-based
T1 sequence (Q9Y4K0 whole entry): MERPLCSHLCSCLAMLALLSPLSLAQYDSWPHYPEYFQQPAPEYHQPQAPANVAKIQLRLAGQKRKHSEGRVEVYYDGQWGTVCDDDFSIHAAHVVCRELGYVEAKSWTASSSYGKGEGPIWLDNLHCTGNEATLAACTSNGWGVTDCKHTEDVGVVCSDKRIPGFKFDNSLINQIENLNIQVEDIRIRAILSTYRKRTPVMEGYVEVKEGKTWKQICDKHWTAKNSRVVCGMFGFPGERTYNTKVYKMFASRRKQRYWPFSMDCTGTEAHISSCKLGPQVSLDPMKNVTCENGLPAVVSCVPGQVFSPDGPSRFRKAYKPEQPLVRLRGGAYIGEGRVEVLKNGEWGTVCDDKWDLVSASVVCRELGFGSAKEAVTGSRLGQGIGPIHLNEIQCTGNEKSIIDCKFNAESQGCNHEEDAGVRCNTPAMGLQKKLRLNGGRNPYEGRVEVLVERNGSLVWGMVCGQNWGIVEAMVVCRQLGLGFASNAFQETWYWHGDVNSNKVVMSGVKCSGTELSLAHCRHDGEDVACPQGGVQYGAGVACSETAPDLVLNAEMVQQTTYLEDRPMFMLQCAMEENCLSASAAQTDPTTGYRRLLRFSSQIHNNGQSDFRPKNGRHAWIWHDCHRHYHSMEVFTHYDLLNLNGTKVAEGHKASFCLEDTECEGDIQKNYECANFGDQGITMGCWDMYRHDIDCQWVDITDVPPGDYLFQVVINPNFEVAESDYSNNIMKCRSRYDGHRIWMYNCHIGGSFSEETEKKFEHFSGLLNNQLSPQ
Method in brief: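 Human recombinant LOXL2 spiked into human whole blood. Oxidative deamination of 1,5-diaminopentane measured as H2O2 with Amplex Red. IC50 expressed as geometric mean x/÷ geometric SD with N.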

Lysyl oxidase homolog 2 [2] = target: T1, Lysyl oxidase homolog 2; test: Inhibition of full length recombinant human LOXL2 expressed in CHO cells assessed as reduction in H2O2 production using DAP as substrate preincubated for 2 hrs followed by substrate addition measured every 2 minutes for 50 minutes in presence of BSA by Amplex red dye based fluorescence assay
Method in brief: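 Serum-free concentrated conditioned medium from CHO cells stably expressing human LOXL2, supplemented with BSA. Compounds preincubated for 2 h (the screening preincubation time). Substrate was 1,5-diaminopentane, and the H2O2 formed was detected with Amplex Red. IC50 given as geometric mean x/÷ geometric SD over N determinations.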

Protein-lysine 6-oxidase = target: T2, Protein-lysine 6-oxidase (Homo sapiens, UniProt P28300); test: Inhibition of full length recombinant human LOX expressed in HEK cells assessed as reduction in H2O2 production using DAP as substrate preincubated for 2 hrs followed by substrate addition measured every 2 minutes for 50 minutes in presence of BSA by Amplex red dye based fluorescence assay
T2 sequence (P28300 whole entry): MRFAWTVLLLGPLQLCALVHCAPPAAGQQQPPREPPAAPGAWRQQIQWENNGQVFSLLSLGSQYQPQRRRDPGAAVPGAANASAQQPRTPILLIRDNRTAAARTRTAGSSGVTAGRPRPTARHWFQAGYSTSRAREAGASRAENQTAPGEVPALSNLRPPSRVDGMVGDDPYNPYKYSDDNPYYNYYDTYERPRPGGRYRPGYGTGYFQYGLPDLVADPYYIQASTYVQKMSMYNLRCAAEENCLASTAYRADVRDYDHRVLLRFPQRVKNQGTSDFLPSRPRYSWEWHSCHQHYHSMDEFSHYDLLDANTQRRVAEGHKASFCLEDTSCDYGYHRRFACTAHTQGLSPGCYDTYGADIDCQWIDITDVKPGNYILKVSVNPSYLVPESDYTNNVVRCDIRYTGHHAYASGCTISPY
Method in brief: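 Enzyme source: serum-free conditioned media from HEK cells stably expressing human LOX, with BSA added to give measurable activity. Activity is measured as H2O2 from oxidative deamination of 1,5-diaminopentane (DAP), read by Amplex Red. IC50 is given as geometric mean x/÷ geometric standard deviation, with N-values reported.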

[3] = target: T3, Amine oxidase [flavin-containing] A (Homo sapiens, UniProt P21397); test: Inhibition of recombinant human MAO-A at 30 uM using tyramine as substrate preincubated for 2 hrs followed by substrate addition measured every 30 secs for 10 minutes by Amplex red dye based fluorescence assay
T3 sequence (P21397 whole entry): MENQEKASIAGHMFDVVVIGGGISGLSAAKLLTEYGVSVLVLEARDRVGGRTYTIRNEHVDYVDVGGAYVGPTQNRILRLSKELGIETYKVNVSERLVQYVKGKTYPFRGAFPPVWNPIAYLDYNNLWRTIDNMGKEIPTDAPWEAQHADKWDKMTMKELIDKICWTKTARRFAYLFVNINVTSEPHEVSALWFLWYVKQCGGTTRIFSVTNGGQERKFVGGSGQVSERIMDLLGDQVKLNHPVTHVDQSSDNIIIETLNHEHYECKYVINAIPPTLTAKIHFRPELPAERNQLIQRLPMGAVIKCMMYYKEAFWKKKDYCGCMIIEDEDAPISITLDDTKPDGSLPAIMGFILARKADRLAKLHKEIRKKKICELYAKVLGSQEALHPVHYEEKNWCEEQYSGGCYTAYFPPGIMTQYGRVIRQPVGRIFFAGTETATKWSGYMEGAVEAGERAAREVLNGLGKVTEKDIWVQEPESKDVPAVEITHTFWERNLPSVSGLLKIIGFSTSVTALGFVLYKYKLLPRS

[4] = target: T4, Amine oxidase [flavin-containing] B (Homo sapiens, UniProt P27338); test: Inhibition of recombinant human MAO-B at 30 uM using benzylamine as substrate preincubated for 2 hrs followed by substrate addition measured every 30 secs for 10 minutes by Amplex red dye based fluorescence assay
T4 sequence (P27338 whole entry): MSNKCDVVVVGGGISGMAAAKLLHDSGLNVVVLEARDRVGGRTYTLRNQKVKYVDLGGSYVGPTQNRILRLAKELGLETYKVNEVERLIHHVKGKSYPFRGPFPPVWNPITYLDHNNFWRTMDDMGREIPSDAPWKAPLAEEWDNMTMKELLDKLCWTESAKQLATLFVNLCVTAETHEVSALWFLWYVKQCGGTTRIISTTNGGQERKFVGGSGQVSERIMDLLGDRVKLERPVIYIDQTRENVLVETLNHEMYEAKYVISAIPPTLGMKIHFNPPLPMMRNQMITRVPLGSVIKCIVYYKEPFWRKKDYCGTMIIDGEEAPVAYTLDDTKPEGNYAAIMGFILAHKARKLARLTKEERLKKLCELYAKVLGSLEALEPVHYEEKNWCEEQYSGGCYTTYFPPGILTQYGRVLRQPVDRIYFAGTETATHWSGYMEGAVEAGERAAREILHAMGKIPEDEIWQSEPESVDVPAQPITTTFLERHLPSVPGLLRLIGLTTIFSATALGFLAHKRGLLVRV

Cytochrome P450 3A4 = Cytochrome P450 3A4 (Homo sapiens, UniProt P08684); test: Inhibition of CYP3A4 (unknown origin); type: ADME
Cytochrome P450 3A4, sequence (P08684 whole entry): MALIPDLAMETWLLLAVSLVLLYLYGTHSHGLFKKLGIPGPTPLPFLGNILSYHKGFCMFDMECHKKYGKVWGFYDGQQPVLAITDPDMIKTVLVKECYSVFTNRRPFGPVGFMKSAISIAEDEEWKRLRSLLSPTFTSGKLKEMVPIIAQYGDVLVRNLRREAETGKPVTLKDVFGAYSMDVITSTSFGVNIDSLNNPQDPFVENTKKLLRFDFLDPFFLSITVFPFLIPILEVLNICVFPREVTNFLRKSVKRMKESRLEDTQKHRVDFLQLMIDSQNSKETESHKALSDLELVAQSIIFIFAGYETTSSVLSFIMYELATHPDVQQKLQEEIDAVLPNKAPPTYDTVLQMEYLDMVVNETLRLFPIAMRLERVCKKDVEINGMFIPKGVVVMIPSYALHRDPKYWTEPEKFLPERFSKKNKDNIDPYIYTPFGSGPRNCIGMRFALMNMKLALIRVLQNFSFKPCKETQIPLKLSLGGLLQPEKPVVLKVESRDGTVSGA

pIC50 (Lysyl oxidase homolog 2 [1]): 5.84
pIC50 (Lysyl oxidase homolog 2 [2]): 6.72
pIC50 (Protein-lysine 6-oxidase): 5.23
inhibition (INH) [3]: Not Active
inhibition (INH) [4]: Not Active
pIC50 (Cytochrome P450 3A4): < 4.52
Structure (SMILES): NCc1ccnc(Cl)c1
